Compound activity: PubChem BioAssay, Johns Hopkins Ion Channel Center
A selection: hits, their analogues and other compounds. The true share with any hit is near 3.7%.
hERG rescue – compounds protecting human hERG from proarrhythmic drug block. AID 1511. activation (rescue from dofetilide block), less the hit threshold, % at 10 µM. CHO-hERG, FluxOR thallium flux, dofetilide IC70 present. 310,000 compounds, 0.51% hits;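 active = activation above the mean of controls blocked by dofetilide plus 5 SD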;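 note: thallium influx through hERG after potassium depolarization seen as dye fluorescence rise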
Kir21 inh – inhibitors of mouse Kir2.1 inward-rectifier potassium channel. P35561. HEK293-Kir2.1, FluxOR thallium flux fluorescence; hits give low values. 310,000 compounds, 0.85% hits. B-score at 10 µM. AID 1672;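 active = fluorescence ratio B-score at or below minus 3 SD of library scores, with starting-brightness B-score within 2 SD, cut at about -4.2 in these data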;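 note: channel flux triggered by added potassium and thallium sulfate stimulus; B-score of peak minus minimum fluorescence over baseline after thallium stimulus; more negative B-score means stronger Kir2.1 block with less thallium influx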
KCNK9 block – human KCNK9 channel inhibition | Q9NPC2 | HEK293 KCNK9, FluxOR thallium flux fluorescence; hits give low values | B-score at 10 µM | 310,000 compounds, 1.2% hits;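 active = ratio B-score over 3 SD below the library mean, with starting fluorescence within 5 SD of its mean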;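 note: negative B-score means less thallium flux so channel inhibition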
Target sequence (Q9NPC2 whole entry, looked up): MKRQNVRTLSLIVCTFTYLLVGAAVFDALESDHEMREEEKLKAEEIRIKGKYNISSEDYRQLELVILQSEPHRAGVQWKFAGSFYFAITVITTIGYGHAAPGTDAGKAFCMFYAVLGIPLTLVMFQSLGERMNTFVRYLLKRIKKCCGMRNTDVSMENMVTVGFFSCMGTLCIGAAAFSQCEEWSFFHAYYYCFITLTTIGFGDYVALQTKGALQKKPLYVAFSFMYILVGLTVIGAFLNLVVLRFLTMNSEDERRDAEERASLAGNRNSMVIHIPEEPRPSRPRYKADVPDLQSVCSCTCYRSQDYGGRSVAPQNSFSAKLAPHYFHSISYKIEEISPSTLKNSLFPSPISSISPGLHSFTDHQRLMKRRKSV
KCNK3 block – human KCNK3 channel inhibition, primary screen | O14649 | CHO-KCNK3 thallium flux, FluxOR fluorescence; hits give low values | B-score at 10 µM | 340,000 compounds, 0.84% hits;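 active = B-score under library mean minus 4 SD, starting fluorescence ratio at most library mean plus 5 SD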;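 note: more negative B-score means stronger inhibition of thallium flux through KCNK3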
KCNQ1 pot – potentiators or activators of human KCNQ1 potassium channel; AID 2648; 310,000 compounds, 0.35% hits; P51787; B-score at 10 µM; CHO-K1 KCNQ1, thallium flux FluxOR fluorescence; hits give high values;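 active = fluorescence ratio B-score, a plate-corrected score, at least three library SD, with initial intensity B-score within 5 SD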
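Assay system: CHO-K1 cells stably expressing KCNQ1; Medium: assay buffer with matched DMSO; Also added: K+/Tl+ depolarizing stimulus; Dosing: single dose; Timing: dye 90 min, compound 20 min, room temperature; Measured by: kinetic FluxOR thallium fluorescence, 10-s 1-Hz baseline, 110-s post-stimulus read; Read-out: peak-minus-minimum fluorescence over initial fluorescence, negative-control normalized, B-scored.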
KCNQ1 block – inhibitors of human KCNQ1 potassium channel | P51787 | CHO-K1 KCNQ1, FluxOR thallium flux fluorescence; hits give high values | B-score at 10 µM | 310,000 compounds, 1.3% hits | AID 2642;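 active = compounds whose thallium flux B-score, printed positive for inhibition, exceeds three library SD while starting fluorescence stays within three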;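 note: channel opened by potassium depolarization with thallium stimulus after 20 min compound exposure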
* hit, by the source's call; i = inactive; nt = not tested or not shown.

SMILES	hERG rescue	Kir21 inh	KCNK9 block	KCNK3 block	KCNQ1 pot	KCNQ1 block
O=C(Nc1ccc(NC(=O)C2CC2)nc1)c1cccnc1	4.9*	-0.4	i	i	i	i
CC(=O)Nc1ccc(NC(=O)C(C)OC(=O)CNS(=O)(=O)/C=C/c2ccc(C)cc2)cc1 (stereo not drawn)	-12.1	-1.81	i	i	i	i
Oc1c(Br)cc(Br)cc1C=NCc1ccccc1	-19.4	-1.24	i	i	22*	i
COc1ccc(N2C(=O)[C@@H]3[C@H](C2=O)[C@H](C(=O)c2ccc(OC(C)=O)cc2)N2N=CC=C[C@@H]32)cc1	-11.4	-4.81*	i	nt	i	i
CC(C)(C)c1ccc(NC(=O)NC2CCCc3ccccc32)cc1 (stereo not drawn)	-4.5	-0.91	i	i	i	6*
COCCCn1c(N)c(-c2nc3ccccc3n2C)c2nc3ccccc3nc21	-30.2	-1	i	i	i	i
Cc1cc(C)nc(SCC(=O)Nc2nc(-c3ccccc3)c(-c3ccccc3)o2)n1	-16.9	-0.05	i	i	i	i
O=C(Nc1cccc(F)c1)c1cccc2c1C(=O)N(C1CCCCC1)C2	-5.0	-0.76	-11.3*	i	i	i
O=C(NNC(=O)c1cc(-c2cccnc2)nc2ccccc12)Nc1ccc(Cl)cc1	-39.9	-0.85	i	i	i	12*
O=C(Cn1cnc2ccccc2c1=O)NCc1cccs1	-5.3	0.63	i	i	i	i
O=C(NCC1CCCO1)c1cc2c([nH]c3ccccc32)c(-c2cccc(Br)c2)n1 (stereo not drawn)	-39.8	1.04	i	i	i	11*
CCOC(=O)c1c(C)[nH]c(C(=O)COC(=O)C2CC2)c1C	nt	nt	nt	i	nt	nt
O=C(Nc1nccs1)c1ccc(COc2ccccc2Br)o1	-5.4	-0.72	-7.08*	i	i	i
CCOC(=O)C1=C(C)NC(=O)NC1/C=C/c1ccccc1OC (stereo not drawn)	2.7	0.83	i	i	i	i
COc1ccc(NC(=O)CNC(c2ccccc2)c2ccccc2)cc1	-3.5	-0.03	i	i	i	i
CN1CCN(NC(=O)c2cc(-c3ccc(Cl)s3)nc3ccccc23)CC1	-11.8	-4.52*	i	i	i	i
CCc1ccc(-c2cc(-c3n[nH]c(=S)n3CC)c3ccccc3n2)cc1	-4.8	0.41	i	nt	i	i
COC(=O)C1=C(C)N(Cc2ccco2)C(=O)N[C@@H]1c1ccco1	-8.0	0.1	i	i	i	i
Cc1ccc(NC(=O)COC(=O)Cc2ccsc2)c(C)c1	-0.8	1.2	i	i	i	i
CN(Cc1ccccc1)S(=O)(=O)c1cccc(C(=O)O)c1	-9.4	1.21	i	i	i	i
CCCn1c(-c2ccc(OC)cc2)nc2ccccc21	-14.2	-4.49*	i	i	i	i
CCOC(=O)c1c(N)sn(-c2ccccc2)c1=S	-4.1	0.84	i	i	i	i
CC(C)CCn1c(=O)c2ccccc2c2ccccc2c1=O	-8.9	0	i	i	i	6*
CC(=O)/C(=C/N(C)C)C(=O)Nc1ccc(Cl)cc1Cl	-6.5	-0.06	i	i	i	10*
COC(=O)C1=C(C)N(CC2CC2)C(=NCc2cccc(Cl)c2)N[C@H]1c1ccccc1	-18.1	-4.61*	i	i	i	i
SMILES	hERG rescue	Kir21 inh	KCNK9 block	KCNK3 block	KCNQ1 pot	KCNQ1 block
COc1cc(CCCN2C(=S)NC[C@@H]2CC2CCCCC2)cc(OC)c1OC	-13.2	-4.3*	i	i	i	i
S=C(NCC1(c2ccccc2)CCCC1)Nc1ccccc1	-12.4	0	i	i	i	i
CCOC(=O)c1cc(CC)sc1NC(=O)Cc1ccccc1	-12.6	0.99	-7.65*	i	i	i
Cc1ccc(C)c(OCC(=O)N/N=C/c2c(C)nn(-c3ccccc3)c2Cl)c1C	-10.2	-4.37*	i	i	i	i
CCOc1ccccc1NC(=O)C(=O)CC(=O)c1ccc(OC)cc1	15.1*	0.01	i	i	14*	i
CCOC(=O)c1ccccc1NC(=O)Cn1c(-c2nonc2N)nc2ccccc21	-17.3	-0.46	-7.57*	i	i	i
Cc1cccc(-c2nnc(-c3cccc4ccccc34)o2)c1	nt	nt	nt	-9.54*	nt	nt
CCn1nc(C)c(CNCc2cn[nH]c2-c2cc3ccccc3o2)c1C	-10.2	-0.62	i	i	i	i
CN(C)CCCN(C(=O)c1cc2cc([N+](=O)[O-])ccc2s1)c1nc2cc3c(cc2s1)OCCO3	-16.1	1.94	i	i	i	6*
O=C(NCc1ccc(F)cc1)c1cc2sccc2n1Cc1ccc(F)cc1	-9.1	1.17	-10.4*	nt	i	i
Cc1ccc(S(=O)(=O)N(C)CCCC(=O)NC(C)(C)C)cc1	-4.5	-0.33	i	i	i	i
CCOC(=O)[C@@H]1[C@H]2COc3cc(OC)ccc3[C@@H]2N2C(=O)N(c3ccccc3)C(=O)[C@]12C	nt	nt	nt	i	nt	nt
CCN(CC(=O)Nc1ccccc1OC)C(=O)CSCC(=O)Nc1ccc(OC)cc1	-12.6	1.44	i	i	i	i
CSCC[C@H](NC(=O)C1CCC(CNC(=O)[C@@H]2CCCN2C(=O)OC(C)(C)C)CC1)C(=O)O (stereo partly drawn)	-9.6	0	i	i	i	i
O=C(OCc1ccccc1)N1CCc2ccccc21	-5.5	-0.83	i	i	i	i
CC(c1ccccc1)N1CCC(CNC(=S)Nc2cccc(Cl)c2)C1 (stereo not drawn)	-14.1	-5.89*	i	i	i	i
Cn1nnnc1Sc1ncnc2scc(-c3ccc(-c4ccccc4)cc3)c12	nt	nt	nt	i	nt	nt
CCOc1ccc(C2C(C(=O)c3ccco3)=C(O)C(=O)N2Cc2cccnc2)cc1 (stereo not drawn)	-8.9	0.4	i	i	i	i
Nc1cc(=O)[nH]c(SCC(=O)Nc2ccc(Oc3ccccc3)cc2)n1	-11.7	0.82	i	i	i	i
CCSc1cnn(-c2ccccc2)c(=O)c1SCC	-7.8	-0.61	i	i	i	i
COc1ccc(CCNC(=O)CN(C)S(=O)(=O)c2ccc(OC)cc2)cc1	-5.8	-1.24	i	i	i	i
Cc1ccc2nc(/C(C#N)=C\c3ccc(N4CCCCC4)c([N+](=O)[O-])c3)[nH]c2c1	-18.0	0.24	i	i	i	8*
